Measured values reported in ChEMBL document CHEMBL1132841, “Optimization of a somatostatin mimetic via constrained amino acid and backbone incorporation” (Bioorg Med Chem Lett, 2000).
pIC50: −log10 of the molar value.

Key:
[1] = molecular target: T1, Somatostatin receptor type 3 (Homo sapiens, UniProt P32745); assay: Inhibition of somatostatin binding to sst3 receptor at 1 uM in radioligand binding assay ([125I]Tyr11-SRIF) in membranes from CHO-K1 cells; assay type: cell membranes
In short: (§1)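 Competitive binding against [125I]-Tyr11-SRIF on membranes from CHO-K1 cells expressing human sst1–sst5, with each test compound at a single concentration. Nonspecific binding was defined with unlabelled SRIF. Incubations were stopped by rapid filtration through 0.5% PEI-soaked glass-fibre filters, then three washes in 50 mM Tris-HCl pH 7.4 with 5 mg/mL BSA. Filter radioactivity was gamma counted.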

[2] = molecular target: T2, Somatostatin receptor type 5 (Homo sapiens, UniProt P35346); assay: Inhibitory concentration required for somatostatin 5 receptor in radioligand binding assay ([125I]-Tyr11-SRIF)
In short: (§2)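 IC50 values were determined by displacement of [125I]-Tyr11-SRIF on membranes from CHO-K1 cells expressing the relevant human sst subtype. Unlabelled SRIF defined nonspecific binding. Bound ligand was separated by rapid filtration on glass-fibre filters pre-soaked in 0.5% PEI. Filters were washed three times with 50 mM Tris-HCl pH 7.4 containing 5 mg/mL BSA and gamma counted.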

[3] = molecular target: T2, Somatostatin receptor type 5; assay: Inhibition of somatostatin binding to sst5 receptor at 1 uM in radioligand binding assay ([125I]Tyr11-SRIF) in membranes from CHO-K1 cells; assay type: cell membranes; in short: as §1
[4] = molecular target: T3, Somatostatin receptor type 2 (Homo sapiens, UniProt P30874); assay: Inhibitory concentration required for somatostatin 2 receptor in radioligand binding assay ([125I]Tyr11-SRIF); in short: as §2
[5] = molecular target: T1, Somatostatin receptor type 3; assay: Inhibitory concentration required for somatostatin 3 receptor in radioligand binding assay ([125I]Tyr11-SRIF); in short: as §2
[6] = molecular target: T3, Somatostatin receptor type 2; assay: Inhibition of somatostatin binding to sst2 receptor at 1 uM in radioligand binding assay ([125I]Tyr11-SRIF) in membranes from CHO-K1 cells; assay type: cell membranes; in short: as §1
[7] = molecular target: T4, Somatostatin receptor type 4 (Homo sapiens, UniProt P31391); assay: Inhibitory concentration required for somatostatin 4 receptor in radioligand binding assay ([125I]Tyr11-SRIF); in short: as §2
[8] = molecular target: T5, Somatostatin receptor type 1 (Homo sapiens, UniProt P30872); assay: Inhibition of somatostatin binding to sst1 receptor at 1 uM in radioligand binding assay ([125I]Tyr11-SRIF) in membranes from CHO-K1 cells; assay type: cell membranes; in short: as §1
[9] = molecular target: T5, Somatostatin receptor type 1; assay: Inhibitory concentration required for somatostatin 1 receptor in radioligand binding assay ([125I]Tyr11-SRIF); in short: as §2
[10] = molecular target: T4, Somatostatin receptor type 4; assay: Inhibition of somatostatin binding to sst4 receptor at 1 uM in radioligand binding assay ([125I]Tyr11-SRIF) in membranes from CHO-K1 cells; assay type: cell membranes; in short: as §1

T3 sequence (P30874 whole entry): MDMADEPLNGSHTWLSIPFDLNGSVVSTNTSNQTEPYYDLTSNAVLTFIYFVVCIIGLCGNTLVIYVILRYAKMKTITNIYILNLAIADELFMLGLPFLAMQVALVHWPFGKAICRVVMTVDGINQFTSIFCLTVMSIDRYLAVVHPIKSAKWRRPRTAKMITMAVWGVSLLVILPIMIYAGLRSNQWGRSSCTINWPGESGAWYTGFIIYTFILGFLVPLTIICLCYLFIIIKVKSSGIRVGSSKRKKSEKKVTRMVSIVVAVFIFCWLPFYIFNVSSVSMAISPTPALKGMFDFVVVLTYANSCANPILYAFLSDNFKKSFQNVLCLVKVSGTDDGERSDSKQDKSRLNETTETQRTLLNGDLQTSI
T5 sequence (P30872 whole entry): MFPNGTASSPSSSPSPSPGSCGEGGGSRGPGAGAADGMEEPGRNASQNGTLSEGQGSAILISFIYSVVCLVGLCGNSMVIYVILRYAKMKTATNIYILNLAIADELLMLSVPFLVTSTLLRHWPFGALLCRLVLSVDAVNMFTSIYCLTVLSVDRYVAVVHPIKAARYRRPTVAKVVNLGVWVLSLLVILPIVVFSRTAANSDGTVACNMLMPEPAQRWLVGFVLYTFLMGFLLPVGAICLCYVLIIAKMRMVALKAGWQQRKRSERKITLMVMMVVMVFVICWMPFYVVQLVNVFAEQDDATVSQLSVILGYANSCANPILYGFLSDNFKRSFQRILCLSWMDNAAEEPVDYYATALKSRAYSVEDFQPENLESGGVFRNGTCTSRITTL
T1 sequence (P32745 whole entry): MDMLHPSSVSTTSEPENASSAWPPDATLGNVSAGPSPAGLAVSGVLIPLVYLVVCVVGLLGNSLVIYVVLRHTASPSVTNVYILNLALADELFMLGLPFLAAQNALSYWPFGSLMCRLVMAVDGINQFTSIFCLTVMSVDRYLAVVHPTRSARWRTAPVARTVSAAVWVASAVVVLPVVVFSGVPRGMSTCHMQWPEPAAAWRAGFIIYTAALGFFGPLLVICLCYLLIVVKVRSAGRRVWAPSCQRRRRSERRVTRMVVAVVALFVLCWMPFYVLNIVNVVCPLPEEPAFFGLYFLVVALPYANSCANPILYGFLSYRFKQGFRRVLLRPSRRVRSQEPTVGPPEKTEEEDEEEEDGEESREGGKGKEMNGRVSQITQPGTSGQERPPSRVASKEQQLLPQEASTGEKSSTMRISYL
T4 sequence (P31391 whole entry): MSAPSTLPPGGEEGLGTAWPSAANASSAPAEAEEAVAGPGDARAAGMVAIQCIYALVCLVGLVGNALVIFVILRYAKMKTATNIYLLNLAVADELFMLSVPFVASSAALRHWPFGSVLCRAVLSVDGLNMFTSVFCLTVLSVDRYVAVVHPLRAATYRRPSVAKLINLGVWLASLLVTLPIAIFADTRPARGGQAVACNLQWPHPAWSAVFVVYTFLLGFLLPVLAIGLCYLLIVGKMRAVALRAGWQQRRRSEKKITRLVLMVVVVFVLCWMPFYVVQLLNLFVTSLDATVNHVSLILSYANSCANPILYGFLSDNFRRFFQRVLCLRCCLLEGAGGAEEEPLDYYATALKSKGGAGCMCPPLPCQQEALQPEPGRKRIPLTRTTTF
T2 sequence (P35346 whole entry): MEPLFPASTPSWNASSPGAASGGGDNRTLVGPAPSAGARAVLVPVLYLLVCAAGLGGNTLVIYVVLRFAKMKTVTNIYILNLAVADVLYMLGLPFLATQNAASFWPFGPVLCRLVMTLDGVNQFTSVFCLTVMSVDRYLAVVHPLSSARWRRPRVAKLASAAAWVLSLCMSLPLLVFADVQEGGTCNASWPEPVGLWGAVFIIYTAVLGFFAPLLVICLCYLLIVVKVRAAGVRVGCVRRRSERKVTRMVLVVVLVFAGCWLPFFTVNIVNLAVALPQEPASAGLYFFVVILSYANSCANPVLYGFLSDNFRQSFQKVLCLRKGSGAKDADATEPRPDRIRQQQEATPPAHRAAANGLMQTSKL

## NCCCC1CCCN2C(=O)[C@@H](Cc3c[nH]c4ccccc34)SCCN(Cc3cccc4ccccc34)C(=O)C12 (stereo not given in full)
[1]
  inhibition: 44%
[2]
  pIC50: 7.39
[3]
  inhibition: 89%
[4]
  pIC50: 6.56
[5]
  pIC50: 5.90
[6]
  inhibition: 74%
[7]
  pIC50: 7.39
[8]
  inhibition: 64%
[9]
  pIC50: 6.39
[10]
  inhibition: 99%

## NCCCC[C@H]1NC(=O)[C@@H](Cc2c[nH]c3ccccc23)SCCN(Cc2cccc3ccccc23)C1=O
[1]
  inhibition: 42%
[2]
  pIC50: 7.06
[3]
  inhibition: 99%
[4]
  pIC50: 5.80
[5]
  pIC50: 5.51
[6]
  inhibition: 33%
[7]
  pIC50: 5.98
[8]
  inhibition: 64%
[9]
  pIC50: 6.30
[10]
  inhibition: 43%

## NCCCC[C@H]1NC(=O)[C@@H](Cc2c[nH]c3ccccc23)Sc2ccccc2CN(Cc2cccc3ccccc23)C1=O
[1]
  inhibition: 13%
[3]
  inhibition: 64%
[6]
  inhibition: 7%
[8]
  inhibition: 36%
[10]
  inhibition: 41%

## NCC[C@H]1C[C@@H]2C(=O)N(Cc3cccc4ccccc34)CCS[C@H](Cc3c[nH]c4ccccc34)C(=O)N2C1
[1]
  inhibition: 16%
[3]
  inhibition: 50%
[6]
  inhibition: 20%
[8]
  inhibition: 28%
[10]
  inhibition: 17%

## NCC[C@@H]1C[C@@H]2C(=O)N(Cc3cccc4ccccc34)CCS[C@H](Cc3c[nH]c4ccccc34)C(=O)N2C1
[1]
  inhibition: 19%
[3]
  inhibition: 56%
[6]
  inhibition: 7%
[8]
  inhibition: 13%
[10]
  inhibition: 12%
